HTR2A ag: mouse Htr2a agonists via beta-arrestin recruitment, primary screen, cell-based, luminescence; activation, % at 7.6 µM; CHO-K1 mHTR2A beta-arrestin complementation; percent of 30 µM serotonin response; AID 624169, 2012; 0.66% of 360,000 active; 5-hydroxytryptamine receptor 2A (Mus musculus), P35363;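 active means activation above a run cutoff, the mean activation of all tested compounds plus 3 SD, cut at about 14% in these data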;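 further: 0% = plate median of compound wells and 100% = 30 µM serotonin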
MsrA inh: bovine MsrA enzyme inhibitors, primary screen, biochemical, absorbance, HTS; purified bovine MsrA, absorbance read-out; AID 651718, 2012; inhibition, % at 15.5 µM; 0.75% of 360,000 active; Methionine sulfoxide reductase A (Bos taurus);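 further: 0% = vehicle wells with enzyme and 100% = reference inhibitor wells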
AHR activator: AHR activators, primary screen, cell-based, luminescence, luciferase reporter, human | activation, % at 5 µM | AID 2796, 2010 | AHR-responsive luciferase reporter cells | 2.5% of 320,000 active | Aryl hydrocarbon receptor (Homo sapiens), P35869; in the data active means activation above about 47%;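 further: 0% = vehicle wells and 100% = reference agonist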
TbMetRS inhib: T. brucei MetRS inhibitors, primary screen, biochemical, luminescence | AID 624268, 2012 | 0.4% of 360,000 active | purified T. brucei MetRS, ATP depletion, Kinase-Glo luminescence | inhibition, % at 11.9 µM;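 active means inhibition above a per-plate cutoff of the control wells' mean inhibition plus 3 SD, cut at about 5.5% in these data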;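 further: 0% = DMSO wells median and 100% = median of wells with control inhibitor compound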
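System: purified T. brucei MetRS enzyme / Detection: Kinase-Glo luciferase luminescence reporting remaining unconsumed ATP / Medium: HEPES buffer with MgCl2, KCl, DTT, spermine, BSA, pyrophosphatase / Replication: singlicate, one well per compound / Evaluation: percent inhibition relative to median high and low control wells / Schedule: 2 h aminoacylation at 25 °C after 15 min preincubation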
MsrA act: bovine MsrA enzyme activators, primary screen, biochemical, absorbance, HTS; purified bovine MsrA, absorbance read-out; AID 602163, 2012; 0.3% of 360,000 active; activation, % at 10.6 µM; in the data active means activation above about 7.5%;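 further: 0% = vehicle and 100% = reference activator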
AI-2 QS mod: Vibrio harveyi AI-2 quorum sensing modulators, primary screen, JMH597 strain, luminescence/OD600 ratio; Vibrio harveyi JMH597 AI-2 luminescence/OD600 ratio, 9 h; stronger effect = lower value; strain lacks LuxN and CqsS sensors; 0 = neutral-control median; activity change, % at 7.5 µM; 0.4% of 300,000 active; in the data active means activity change below about -75%, passing the limit was not always enough;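 further: luminescence divided by OD600 gain over 9 h not by final OD600 alone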
MsrA conf: bovine MsrA inhibitors, retest, confirmation, biochemical, absorbance, HTS | shares compounds with MsrA inh | purified bovine MsrA, absorbance read-out | inhibition, % at 15.5 µM | 41% of 2,300 active;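 further: coupled to thioredoxin reductase with NADPH and selenocystamine and DMSO as substrate; 0% = vehicle only and 100% = full effect of reference inhibitor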
The depositor's hits bear a star; nt = no result shown. Most compounds without a hit are left out; they make up all but 4.4% or so of the library. Unless noted, no stated cut-off is given here; in the data, active means inhibition above about 4.5%; inactive means the rest.

SMILES	HTR2A ag	MsrA inh	AHR activator	TbMetRS inhib	MsrA act	AI-2 QS mod	MsrA conf
CCOC(=O)N1CCN(C(=O)c2cccn3c(=O)c4sccc4nc23)CC1	2	5.7*	2	0	-1	nt	4
O=C(COC(=O)C1CC(O)CN1S(=O)(=O)c1ccc(Cl)cc1)c1ccccc1 (centres undefined)	-2	0	6	0	-3	1	nt
CC(=O)c1c(C)[nH]c(C2=NNC(=NCc3ccccc3)SC2)c1C	1	5.0*	8	-1	-11	11	2
O=C(NCc1ccc(Cl)cc1)C1CCCN1C(=O)Nc1ccccc1 (centres undefined)	-2	1	0	-1	-2	12	nt
COC(=O)c1ccc(N=NN2CCOCC2)cc1	2	6.6*	1	0	-4	23	2
CCC1CCCCN1C(=O)CSc1nnc(N)s1 (centres undefined)	-3	0	-1	0	-1	nt	nt
COc1ccc(Oc2cc(NN3CCCCC3)c([N+](=O)[O-])cc2[N+](=O)[O-])cc1OC	2	4.9*	4	1	-2	24	3
Cc1[nH]c2ccccc2c1/C=N/NC(=S)NCc1ccccc1	-4	2	8	0	-3	20	nt
COc1cc2c(cc1OC)-c1cc(Nc3ccc(C(=O)O)cc3)nc(=O)n1CC2	-5	4	1	-1	-8	12	nt
Oc1ccc(C=NN=Cc2ccco2)c(O)c1	-6	4.9*	nt	-1	-6	nt	5.4*
COc1cc(C=NNC(=O)c2ccc(NS(=O)(=O)c3cccs3)cc2)cc(Br)c1O	-3	5.6*	3	0	-5	nt	6.0*
O=C(Nc1cccnc1)Nc1ccc(F)c(Cl)c1	-3	0	37	1	-2	7	nt
CCOc1cc(/C=C2/NC(=O)NC2=O)cc(Br)c1OCc1ccc(C(=O)O)cc1	5	6.2*	-3	0	-6	24	2
CCOc1ccc2nc(NC3=NC(C)(C)C=C(C)N3)nc(C)c2c1	-9	0	41	0	-1	28	nt
CCN(CC(=O)Nc1ccccc1OC)C(=O)CN1C(=O)NC(C)(c2ccc3ccccc3c2)C1=O (centres undefined)	-1	-1	nt	0	1	nt	nt
Cc1cccc(NC(=O)CNC(=O)Cc2ccc3c(c2)OCCO3)c1C	6	0	1	0	-5	nt	nt
Fc1ccc(-c2n[nH]c(=S)n2/N=C/c2c[nH]c3ccccc23)cc1	1	5.3*	32	0	1	6	1
Oc1ccc(C(=Nc2ccccc2)c2ccccc2)c(O)c1	-3	5.3*	nt	0	-5	nt	1
COCCNC(=O)/C(C#N)=C/C(C)=C/c1ccccc1	3	6.0*	-5	0	-2	-6	3
CCC(C)[C@H](NC(=O)C1CC(=O)N(c2ccc(OC)cc2)C1)C(=O)NC1CCCC1 (some centres undefined)	-2	0	0	1	-2	14	nt
COc1ccc(-c2cc(C(=O)N3CCC3)c3ccccc3n2)cc1OC	8	5.4*	16	0	-4	1	3
OC(CNc1ccccc1)COc1ccc(OCC(O)CNc2ccccc2)cc1 (centres undefined)	0	-1	6	-1	-2	13	nt
O=C1N[C@H](Cc2ccccc2)COC(=O)[C@H](Cc2ccc(F)cc2)C/C=C\C[C@H]1CC(=O)N(CCO)Cc1ccccc1	0	0	1	1	-8	nt	nt
CCc1ccc(/C=C2\SC(=S)N(CCCC(=O)Nc3ccccn3)C2=O)cc1	-1	0	-9	0	1	6	nt
COc1ccc(OCc2nc3ccccc3[nH]2)cc1	1	-1	6	1	-4	10	nt
SMILES	HTR2A ag	MsrA inh	AHR activator	TbMetRS inhib	MsrA act	AI-2 QS mod	MsrA conf
COc1ccc(-c2cc(=O)c3cc(F)ccc3[nH]2)cc1	3	0	18	0	-1	8	nt
Cc1ccc(/C=C2\SC(N3CCCCC3)=NC2=O)cc1	1	5.0*	71*	0	-4	29	4.8*
NS(=O)(=O)c1cc(C(=O)OCC(=O)Nc2ccccc2[N+](=O)[O-])ccc1Cl	0	12*	9	0	-5	17	6.0*
c1csc(C2CCCN2c2nc3nonc3nc2NC2CC2)n1 (centres undefined)	0	5.7*	0	0	-5	13	1
CN(C(=O)c1cc(S(=O)(=O)N2CCOCC2)cs1)c1ccccc1	3	-1	-2	0	-3	5	nt
O=C(Nc1ccc2nc(-c3cccs3)[nH]c2c1)c1ccco1	-3	4.7*	-3	0	-5	13	3
O=C(CCCn1c(=S)[nH]c2cc3c(cc2c1=O)OCO3)N1CCN(c2ccccc2)CC1	-2	0	2	0	2	-6	nt
CCc1cc2c(=O)c(-c3nc4ccccc4n3C)c(C)oc2c(CN2CCN(CCO)CC2)c1O	2	5.2*	0	-1	-8	4	3
CSc1ccc(/C=C/C(=O)OCC(=O)NC(C)C)cc1	-1	5.5*	1	0	-7	19	3
O=[N+]([O-])c1ccccc1N/N=C/c1ccccc1	8	0	7	1	0	11	nt
CCOC(=O)C(C)Sc1nnc(NC(=O)c2ccc3c(c2)OCO3)s1 (centres undefined)	-1	5.1*	4	0	-5	4	2
CCOC(=O)C1(C)CCCCN1C(=O)c1ccc(N(C)C)cc1 (centres undefined)	5	0	nt	0	-7	nt	nt
O=C(Nc1cccc(F)c1)C1CCCN(S(=O)(=O)c2ccccc2)C1 (centres undefined)	-10	3	3	0	-3	0	nt
COc1ccc(-c2nc(-c3ccc(Br)o3)no2)cc1OC	-6	1	-3	-1	-1	-1	nt
O=C(NC(=O)c1cccc(Cl)c1)OC[C@@H]1CCCN2CCCCC12 (some centres undefined)	-4	0	-2	-1	-3	11	nt
CN(/N=C/C=C/c1ccccc1)c1cc(=O)n(C)c(=O)[nH]1	2	12*	70*	-1	-11	28	9.1*
COc1cc(/C=N/NC(=O)c2ccc(CSc3nncn3C)cc2)cc(OC)c1O	2	5.0*	2	-1	-10	26	4
COc1ccc(C(=O)NNC(=S)Nc2ccccc2)cc1	1	1	2	-1	-5	27	nt
Clc1cc2c(cc1/C=N/Nc1nc(N3CCOCC3)nc(N3CCOCC3)n1)OCO2	0	4	8	-1	-4	2	nt
Cc1nn(CC(=O)N2CCCCCC2)c(=O)c2cc3occc3n12	1	1	1	1	-4	5	nt
CCN(CC)C(=O)c1ncn2c1C(=O)NC[C@H]2C	nt	0	nt	nt	nt	nt	nt
Fc1cccc(/C=N/Nc2nc3ccccc3[nH]2)c1	nt	4.7*	2	nt	nt	17	4

Screening data as filed in PubChem.
